This note sets out measurements from ChEMBL document CHEMBL1143310, “Design, synthesis, and biological evaluation of fluorinated analogues of salicylihalamide” (J Med Chem, 2009).

In data set [1] the test system is COS-7. The data set is described as follows: Inhibition of V-ATPase activity in african green monkey COS7 cells assessed as increase in luminal pH of lysosomes at 1 uM after 5 hrs by fluorescent microscopy. In kind it is cell-based. To be noted: Chlorocebus aethiops. The method in brief:
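COS-7 cells grown in DMEM with 10% FCS at 37 °C in 5% CO2 on poly-L-lysine coverslips overnight. Compound added at 1 µM final for 5 h at 37 °C. Cells then loaded 1 min with LysoSensor Green DND-189 (1 µM final) and washed with HBSS. Lysosomal fluorescence imaged by microscopy with a cooled CCD camera. Duplicate experiments.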

The nature of data set [2]: Inhibition of proton transport activity of V-ATPase in pig adrenal chromaffin granule membrane by fluorescent quenching measurement. More on the design: species or system Sus scrofa. Summed up: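 Porcine adrenal chromaffin granule membranes (50 µg protein) in 0.3 M sucrose, 40 mM KCl, 5 mM tricine, pH 8.0, with ACMA and valinomycin, preincubated 10 min at 37 °C. Compound added in DMSO (0.1% final), 3 min at 37 °C. MgATP added for 2 min, then FCCP. ACMA fluorescence quenching read. Activity taken as % of DMSO control, in triplicate with SD. IC50 derived graphically from log-concentration plots.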

The nature of data set [3]: Cytotoxicity against human melanoma cells. In kind it is functional. To be noted: Melanoma cell.
Data set [4] is described as follows: Cytotoxicity against human NCI60 cells. In kind it is functional.
Data set [5] can be described thus: Inhibition of V-ATPase activity in bovine […] chromaffin granule membrane. More on the design: species or system Bos taurus.
A short description of data set [6]: Cytotoxicity against african green monkey COS7 cells at 1 uM after 5 hrs by trypan blue exclusion test. In kind it is cell-based. The conditions noted are these: chlorocebus aethiops, cos-7, 5 h. The method in brief: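 COS-7 cells were cultured on poly-L-lysine coverslips and exposed to compound at 1 µM final for 5 h at 37 °C. Intact or treated cells were soaked in PBS with 0.3% trypan blue. Viability was judged by dye exclusion under bright-field and phase-contrast microscopy.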

The source made the active and inactive calls. The rule behind the calls is not given here.

For orientation: IC50 means the midpoint of a concentration-inhibition curve. Take `CC/C=C\C=C/C(=O)N/C=C/C[C@H]1C[C@@H](O)[C@@H](C)C/C=C/Cc2ccc(F)c(O)c2C(=O)O1` [4-19F-SALICYLIHALAMIDE A]: in data set [1], the outcome was Active. In data set [2], this compound registered an IC50 of 2 nM.
On the same counts, the results for `CC/C=C\C=C/C(=O)N/C=C\C[C@H]1C[C@@H](O)[C@@H](C)C/C=C/Cc2ccc(F)c(O)c2C(=O)O1` [4-19F-SALICYLIHALAMIDE B] are “Active” and 10 nM.
For orientation: GI50 means the concentration at which growth is held to half of that of the control. On to `CC/C=C\C=C/C(=O)N/C=C/C[C@H]1C[C@@H](O)[C@@H](C)C/C=C/Cc2cccc(O)c2C(=O)O1` [SALICYLIHALAMIDE A], for which the GI50 stood at 7 nM in data set [3] and 15 nM in data set [4]. Also, the outcome in data set [1] was Active. Besides, the 50% inhibitory concentration (IC50) was 1 nM in data set [5] and under 1 nM in data set [2]. In addition, the Activity entry in data set [6] is recorded as “Non-toxic”.
Consider `CC/C=C\C=C/C(=O)N/C=C\C[C@H]1C[C@@H](O)[C@@H](C)C/C=C/Cc2cccc(O)c2C(=O)O1` [SALICYLIHALAMIDE B], for which the outcome in data set [1] was Active. Moreover, half-maximal inhibition in data set [2] (IC50) required 30 nM. Further, in data set [6], the Activity entry is reported as “Non-toxic”.
